According to ChEMBL document CHEMBL1130133, “Terbenzimidazoles: influence of 2"-, 4-, and 5-substituents on cytotoxicity and relative potency as topoisomerase I poisons” (J Med Chem, 1997):

Legend:
[1] = molecular target: T1, DNA topoisomerase 1 (Homo sapiens) (UniProt P11387); test: Topoisomerase I mediated DNA cleavage; assay type: functional
T1 sequence (whole entry): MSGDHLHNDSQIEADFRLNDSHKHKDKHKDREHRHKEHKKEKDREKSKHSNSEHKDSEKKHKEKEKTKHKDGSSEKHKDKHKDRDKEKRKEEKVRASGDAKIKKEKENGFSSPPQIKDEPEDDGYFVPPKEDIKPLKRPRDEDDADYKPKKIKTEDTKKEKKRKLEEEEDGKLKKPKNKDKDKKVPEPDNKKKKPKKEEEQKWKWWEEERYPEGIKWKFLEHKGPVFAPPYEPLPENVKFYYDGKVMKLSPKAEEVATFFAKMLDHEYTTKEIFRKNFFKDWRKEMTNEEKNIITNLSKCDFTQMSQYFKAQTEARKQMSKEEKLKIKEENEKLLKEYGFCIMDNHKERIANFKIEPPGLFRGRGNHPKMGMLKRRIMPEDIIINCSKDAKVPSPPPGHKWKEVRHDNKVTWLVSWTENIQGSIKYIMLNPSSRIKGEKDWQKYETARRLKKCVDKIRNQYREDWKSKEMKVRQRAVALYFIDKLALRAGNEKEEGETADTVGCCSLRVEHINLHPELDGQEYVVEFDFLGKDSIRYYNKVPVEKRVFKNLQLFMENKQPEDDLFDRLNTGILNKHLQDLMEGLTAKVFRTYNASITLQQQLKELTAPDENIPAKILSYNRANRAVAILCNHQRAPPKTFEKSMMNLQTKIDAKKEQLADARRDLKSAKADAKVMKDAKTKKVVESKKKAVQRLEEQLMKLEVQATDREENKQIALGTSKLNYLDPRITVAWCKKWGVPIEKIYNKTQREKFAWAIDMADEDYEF
Outline: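 Recombinant human topoisomerase I (expressed in E. coli) was incubated with end-labeled plasmid YEpG DNA and drug for 30 min at 37 °C. Drug was given as 10-fold serial dilutions from 0.01 to 10 µg/mL. Fragments were separated on gels and autoradiographed, typically with 24 h exposure. Cleavage was scored from the strongest specific band and expressed as concentration relative to reference compound (set to 1) giving equal cleavage.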

RPMI 8402 = test: Cytotoxicity using human lymphoblast RPMI 8402 cells.; assay type: functional, cell-based
Outline: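 Human lymphoblast RPMI 8402 cells were grown in suspension at 37 °C, 5% CO2, in RPMI with 10% heat-inactivated FBS, 2 mM L-glutamine, penicillin 100 U/mL and streptomycin 0.1 mg/mL. Cells were seeded at 2000/well and exposed continuously to a range of drug concentrations for 4 days, then read by MTT assay. A no-drug control was included, and each assay was run at least twice in six replica wells.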

| Structure (SMILES) | REC [1] | IC50 (RPMI 8402) [nM] |
| --- | --- | --- |
| c1ccc2c(-c3ccc4[nH]c(-c5ccc6[nH]c(-c7ccc8[nH]cnc8c7)nc6c5)nc4c3)cccc2c1 | 2 | 2100 |
| Clc1ccc(-c2ccc3[nH]c(-c4ccc5[nH]c(-c6ccc7[nH]cnc7c6)nc5c4)nc3c2)cc1 | 2 | 90 |
| Cc1nc2cc(-c3nc4cc(-c5nc6cc(-c7ccccc7)ccc6[nH]5)ccc4[nH]3)ccc2[nH]1 | 2 | 110 |
| COc1ccc(-c2nc3cc(-c4nc5cc(-c6nc7cc(-c8ccccc8)ccc7[nH]6)ccc5[nH]4)ccc3[nH]2)cc1 | 20 | 380 |
| c1ccc(-c2ccc3[nH]c(-c4ccc5[nH]c(-c6ccc7[nH]c(-c8ccccc8)nc7c6)nc5c4)nc3c2)cc1 | 20 | 60 |
| CCCc1nc2cc(-c3nc4cc(-c5nc6cc(-c7ccccc7)ccc6[nH]5)ccc4[nH]3)ccc2[nH]1 | 0.5 | 60 |
| c1ccc2c(c1)ccc1[nH]c(-c3ccc4[nH]c(-c5ccc6[nH]cnc6c5)nc4c3)nc12 | 1 | 25000 |
| c1ccc2cc3[nH]c(-c4ccc5[nH]c(-c6ccc7[nH]cnc7c6)nc5c4)nc3cc2c1 | > 1000 | > 100000 |
| CCc1nc2cc(-c3nc4cc(-c5nc6cc(-c7ccccc7)ccc6[nH]5)ccc4[nH]3)ccc2[nH]1 | 1 | 110 |
| CC(C)c1nc2cc(-c3nc4cc(-c5nc6cc(-c7ccccc7)ccc6[nH]5)ccc4[nH]3)ccc2[nH]1 | 0.05 | 60 |
| c1ccc2cc(-c3ccc4[nH]c(-c5ccc6[nH]c(-c7ccc8[nH]cnc8c7)nc6c5)nc4c3)ccc2c1 | 1 | 80 |
| c1ccc(-c2cccc3[nH]c(-c4ccc5[nH]c(-c6ccc7[nH]cnc7c6)nc5c4)nc23)cc1 | 5 | 7000 |
| COc1ccc(-c2ccc3[nH]c(-c4ccc5[nH]c(-c6ccc7[nH]cnc7c6)nc5c4)nc3c2)cc1 | 0.5 | 90 |
| c1ccc(-c2ccc3[nH]c(-c4ccc5[nH]c(-c6ccc7[nH]cnc7c6)nc5c4)nc3c2)cc1 | 1 |  |
